Reference: ChEMBL document CHEMBL1136224, “De novo synthesis of two new cytotoxic tiazofurin analogues with modified sugar moieties” (Bioorg Med Chem Lett, 2003)

Assays:
Format in all cases: functional, cell-based
Settings in all cases: Homo sapiens
K562 = experiment: Concentration required to inhibit K562 cell growth
Outline: (§1)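 MTT assay after 24 h incubation with compound, top tested concentration 1000 µM. IC50 = concentration giving 50% inhibition of cell growth relative to untreated control. Human lines: myelogenous leukaemia K562, promyelocytic leukaemia HL60, colon adenocarcinoma HT29, breast adenocarcinoma MCF7, normal foetal lung MRC-5.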

HL-60 = experiment: Concentration required to inhibit HL-60 cell growth; outline: as §1
MRC5 = experiment: Concentration required to inhibit MRC-5 cell growth; outline: as §1
HT-29 = experiment: Concentration required to inhibit HT-29 cell growth; outline: as §1
MCF7 = experiment: Concentration required to inhibit MCF-7 cell growth; outline: as §1

| SMILES | IC50 (K562) [µM] | IC50 (HL-60) [µM] | IC50 (MRC5) [µM] | IC50 (HT-29) [µM] | IC50 (MCF7) [µM] |
| --- | --- | --- | --- | --- | --- |
| NC(=O)c1csc([C@@H]2O[C@H](CO)[C@@H](F)[C@H]2O)n1 | 96.6 | 10.5 | > 1000 | 0.91 | > 1000 |
| CC(=O)N[C@H]1[C@@H](O)[C@H](c2nc(C(N)=O)cs2)O[C@@H]1CO | 0.095 | 1000 | 89.7 | 1 | > 1000 |
| NC(=O)c1csc([C@@H]2O[C@H](CO)[C@@H](O)[C@H]2O)n1 [TIAZOFURIN] | 4.16 | 9.32 | 0.85 | 1.01 | 8.49 |
